ChEMBL document CHEMBL2331506, “Design, synthesis, antiviral and cytostatic evaluation of novel isoxazolidine nucleotide analogues with a carbamoyl linker” (Bioorg Med Chem, 2013)
Active and inactive are the calls of the source. No rule for the calls is given here.

How the values were obtained:
[1] = tested on: Vesicular stomatitis virus; experiment: Antiviral activity against Vesicular stomatitis virus infected in human HEL cells assessed as reduction of virus-induced cytopathogenicity at 250 uM; type: functional, organism-based
In short: (§1)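 Confluent cell monolayers were infected with 100 CCID50 of virus while exposed to varying compound concentrations. Cytopathicity was scored once it was complete in untreated infected controls. EC50 was taken as the concentration that reduced virus-induced cytopathogenicity by 50%.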

[2] = Cytotoxicity against cat CRFK cells assessed as alteration of cell morphology up to 100 uM by microscopic analysis; type: cell-based, Felis catus
In short: (§2)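 Uninfected host-cell cultures were exposed to compound and examined by microscopy. Cytotoxicity was expressed as the minimum cytotoxic concentration (MCC) causing a microscopically detectable alteration of normal cell morphology.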

MDCK = experiment: Cytotoxicity against dog MDCK cells assessed as alteration of cell morphology up to 100 uM by microscopic analysis; type: cell-based, Canis lupus familiaris; in short: as §2
Human alphaherpesvirus 1 [3] = experiment: Antiviral activity against Herpes simplex virus 1 KOS infected in human HEL cells assessed as reduction of virus-induced cytopathogenicity at 250 uM; type: functional, organism-based
In short: (§3)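 Confluent monolayers (HEL fibroblasts, Vero, or HeLa cells as listed) were infected with 100 CCID50 of virus in the presence of varying compound concentrations. Virus-induced cytopathicity or plaque formation was scored once cytopathicity was complete in untreated infected controls. EC50 was taken as the concentration reducing cytopathogenicity or plaque formation by 50%.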

Feline coronavirus = experiment: Antiviral activity against Feline coronavirus infected in cat CRFK cells assessed as reduction of virus-induced cytopathogenicity at 250 uM; type: functional, organism-based
Felid alphaherpesvirus 1 = experiment: Antiviral activity against Feline herpes virus infected in cat CRFK cells assessed as reduction of virus-induced cytopathogenicity at 250 uM; type: functional, organism-based
Sindbis virus = experiment: Antiviral activity against Sindbis virus infected in african green monkey Vero cells assessed as reduction of virus-induced cytopathogenicity at 250 uM; type: functional, organism-based; in short: as §3
Human alphaherpesvirus 1 [4] = experiment: Antiviral activity against thymidine kinase-deficient, ACV-resistant Herpes simplex virus 1 KOS infected in human HEL cells assessed as reduction of virus-induced cytopathogenicity at 250 uM; type: functional, organism-based; in short: as §1
Human alphaherpesvirus 2 = experiment: Antiviral activity against Herpes simplex virus 2 G infected in human HEL cells assessed as reduction of virus-induced cytopathogenicity at 250 uM; type: functional, organism-based; settings: strain G; in short: as §3
[5] = tested on: Respiratory syncytial virus; experiment: Antiviral activity against Respiratory syncytial virus long infected in human HeLa cells assessed as reduction of virus-induced cytopathogenicity at 250 uM; type: functional, organism-based; in short: as §3
[6] = tested on: Mammalian orthoreovirus 1; experiment: Antiviral activity against Reovirus 1 infected in african green monkey Vero cells assessed as reduction of virus-induced cytopathogenicity at 250 uM; type: functional, organism-based; in short: as §3
HEL = experiment: Cytotoxicity against human HEL cells assessed as alteration of cell morphology up to 100 uM by microscopic analysis; type: cell-based; in short: as §2
Influenza A virus [7] = experiment: Antiviral activity against Influenza A virus H1N1 infected in dog MDCK cells assessed as reduction of virus-induced cytopathogenicity at 250 uM; type: functional, organism-based; in short: as §1
[8] = tested on: Human immunodeficiency virus 2; experiment: Antiviral activity against Human immunodeficiency virus 2 ROD infected in human CEM cells assessed as reduction of virus-induced giant cell formation at 250 uM after 4 to 5 days; type: functional, organism-based; settings: CCRF-CEM
In short: (§4)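 CEM cells at 3 × 10^5 cells/mL were infected with HIV at 100 CCID50 per mL in the presence of compound dilutions. They were held 4–5 days at 37 °C in humidified CO2. Syncytium (giant cell) formation was scored microscopically, and EC50 was taken as the concentration inhibiting giant cell formation by 50%.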

[9] = tested on: Vesicular stomatitis virus; experiment: Antiviral activity against Vesicular stomatitis virus infected in human HeLa cells assessed as reduction of virus-induced cytopathogenicity at 250 uM; type: functional, organism-based; in short: as §1
Punta Toro virus = experiment: Antiviral activity against Punta Toro virus infected in african green monkey Vero cells assessed as reduction of virus-induced cytopathogenicity at 250 uM; type: functional, organism-based; in short: as §3
[10] = tested on: Human immunodeficiency virus 1; experiment: Antiviral activity against Human immunodeficiency virus 1 3B infected in human CEM cells assessed as reduction of virus-induced giant cell formation at 250 uM after 4 to 5 days; type: functional, organism-based; settings: CCRF-CEM; in short: as §4
Influenza A virus [11] = experiment: Antiviral activity against Influenza A virus H3N2 infected in dog MDCK cells assessed as reduction of virus-induced cytopathogenicity at 250 uM; type: functional, organism-based; in short: as §1
Human respirovirus 3 = experiment: Antiviral activity against Parainfluenza virus 3 infected in african green monkey Vero cells assessed as reduction of virus-induced cytopathogenicity at 250 uM; type: functional, organism-based; in short: as §3
Coxsackievirus B4 = experiment: Antiviral activity against Coxsackievirus B4 infected in african green monkey Vero cells assessed as reduction of virus-induced cytopathogenicity at 250 uM; type: functional, organism-based; in short: as §3
Vero = experiment: Cytotoxicity against african green monkey Vero cells assessed as alteration of cell morphology up to 100 uM by microscopic analysis; type: cell-based; settings: chlorocebus sabaeus; in short: as §2
HeLa = experiment: Cytotoxicity against human HeLa cells assessed as alteration of cell morphology up to 100 uM by microscopic analysis; type: cell-based; in short: as §2
Influenza B virus = experiment: Antiviral activity against Influenza B virus infected in dog MDCK cells assessed as reduction of virus-induced cytopathogenicity at 250 uM; type: functional, organism-based; in short: as §1

Structure (SMILES)	inhibition [1]	Activity [2]	Activity (MDCK)	inhibition (Human alphaherpesvirus 1 [3])	inhibition (Feline coronavirus)	inhibition (Felid alphaherpesvirus 1)	inhibition (Sindbis virus)	inhibition (Human alphaherpesvirus 1 [4])	inhibition (Human alphaherpesvirus 2)	inhibition [5]	inhibition [6]	Activity (HEL)	inhibition (Influenza A virus [7])	inhibition [8]	inhibition [9]	inhibition (Punta Toro virus)	inhibition [10]	inhibition (Influenza A virus [11])	inhibition (Human respirovirus 3)	inhibition (Coxsackievirus B4)	also measured
CCOP(=O)(OCC)[C@H]1C[C@H](C(=O)Nc2cc(OC)cc(OC)c2)ON1C (mixture of isomers)	inactive	Non-toxic	Non-toxic	inactive	inactive	inactive	inactive	inactive	inactive	inactive	inactive	Non-toxic	inactive	inactive	inactive	inactive	inactive	inactive	inactive	inactive	Activity (Vero): Non-toxic; Activity (HeLa): Non-toxic; inhibition (Influenza B virus): inactive
CCOP(=O)(OCC)[C@@H]1C[C@H](C(=O)Nc2ccc(C#N)cc2)ON1C (mixture of isomers)	inactive	Non-toxic	Non-toxic	inactive	inactive	inactive	inactive	inactive	inactive	inactive	inactive	Non-toxic	inactive	inactive	inactive	inactive	inactive	inactive	inactive	inactive	Activity (Vero): Non-toxic; Activity (HeLa): Non-toxic; inhibition (Influenza B virus): inactive
CCOP(=O)(OCC)[C@H]1C[C@H](C(=O)Nc2cccc(Cl)c2)ON1C (mixture of isomers)	inactive	Non-toxic	Non-toxic	inactive	inactive	inactive	inactive	inactive	inactive	inactive	inactive	Non-toxic	inactive	inactive	inactive	inactive	inactive	inactive	inactive	inactive	Activity (Vero): Non-toxic; Activity (HeLa): Non-toxic; inhibition (Influenza B virus): inactive
CCOP(=O)(OCC)[C@@H]1C[C@H](C(=O)Nc2ccccc2[N+](=O)[O-])ON1C (mixture of isomers)	inactive	Non-toxic	Non-toxic	inactive	inactive	inactive	inactive	inactive	inactive	inactive	inactive	Non-toxic	inactive	inactive	inactive	inactive	inactive	inactive	inactive	inactive	Activity (Vero): Non-toxic; Activity (HeLa): Non-toxic; inhibition (Influenza B virus): inactive
CCOP(=O)(OCC)[C@H]1C[C@H](C(=O)Nc2cccc([N+](=O)[O-])c2)ON1C (mixture of isomers)	inactive	Non-toxic	Non-toxic	inactive	inactive	inactive	inactive	inactive	inactive	inactive	inactive	Non-toxic	inactive	inactive	inactive	inactive	inactive	inactive	inactive	inactive	Activity (Vero): Non-toxic; Activity (HeLa): Non-toxic; inhibition (Influenza B virus): inactive
CCOP(=O)(OCC)[C@H]1C[C@H](C(=O)Nc2cc(OC)c(OC)c(OC)c2)ON1C (mixture of isomers)	inactive	Non-toxic	Non-toxic	inactive	inactive	inactive	inactive	inactive	inactive	inactive	inactive	Non-toxic	inactive	inactive	inactive	inactive	inactive	inactive	inactive	inactive	Activity (Vero): Non-toxic; Activity (HeLa): Non-toxic; inhibition (Influenza B virus): inactive
CCOP(=O)(OCC)[C@@H]1C[C@H](C(=O)Nc2cc(OC)c(OC)cc2C(C)=O)ON1C (mixture of isomers)	inactive	Non-toxic	Non-toxic	inactive	inactive	inactive	inactive	inactive	inactive	inactive	inactive	Non-toxic	inactive	inactive	inactive	inactive	inactive	inactive	inactive	inactive	Activity (Vero): Non-toxic; Activity (HeLa): Non-toxic; inhibition (Influenza B virus): inactive
CCOP(=O)(OCC)[C@@H]1C[C@H](C(=O)Nc2cccc(C(C)=O)c2)ON1C (racemic)	inactive	Non-toxic	Non-toxic	inactive	inactive	inactive	inactive	inactive	inactive	inactive	inactive	Non-toxic	inactive	inactive	inactive	inactive	inactive	inactive	inactive	inactive	Activity (Vero): Non-toxic; Activity (HeLa): Non-toxic; inhibition (Influenza B virus): inactive
